# Measurements from PubChem BioAssay AID624466 (The Scripps Research Institute Molecular Screening Center, 2012).
# Out of some 360,000 compounds screened, about 5,400 (1.5%) were called active. Many of the other results were omitted from the sample, so actives are more common in it than they were. Values without a mark were called inactive.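 The calls were made as follows: active = inhibition above a per-plate cutoff, the mean inhibition of test compounds on that plate plus 3 SD (cut at about 49% in these data); inactive = the rest.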
# Biological target: Trace amine-associated receptor 1 (Homo sapiens) (UniProt Q96RJ0)
# Test: human TAAR1 antagonists, primary screen, Fluo-8 calcium fluorescence, CHO RD-HGA16 cells (AID 624466);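 also: 0% = DMSO plus EC80 beta-PEA response and 100% = DMSO alone without agonist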
# Settings: CHO RD-HGA16 TAAR1, Fluo-8 calcium fluorescence, antagonist; at 3 µM; active compounds read high
# Procedure, shortened: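 System: CHO RD-HGA16 cells bearing hTAAR1. Reagent: EC80 β-phenethylamine stimulus. Schedule: seeding 17-24 h prior, 75-min 37 °C, 30-min RT dye loading. Signal: Fluo-8 intracellular calcium dye fluorescence, real-time kinetic reads. Read-out: % inhibition from peak post-agonist over basal fluorescence ratio. Benchmarks: vehicle wells and EC80 agonist wells. Replicates: n of 1.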
# Chain of Trace amine-associated receptor 1 (Homo sapiens) (Q96RJ0 whole entry, looked up): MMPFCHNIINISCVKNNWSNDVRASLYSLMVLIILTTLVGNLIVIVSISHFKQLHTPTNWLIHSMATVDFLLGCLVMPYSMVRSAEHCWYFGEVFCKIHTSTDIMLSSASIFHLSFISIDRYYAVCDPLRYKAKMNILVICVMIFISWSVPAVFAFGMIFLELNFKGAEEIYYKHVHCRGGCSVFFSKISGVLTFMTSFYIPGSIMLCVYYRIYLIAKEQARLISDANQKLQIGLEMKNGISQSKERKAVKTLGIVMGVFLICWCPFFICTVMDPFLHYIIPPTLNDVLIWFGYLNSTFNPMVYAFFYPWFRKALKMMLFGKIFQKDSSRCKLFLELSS
row,Compound,inhibition
1,O=C(NCc1ccc2c(c1)OCO2)c1c(-c2ccsc2)sc2ccccc12,77.1% (active)
2,Cc1cc(OC(=O)NCCc2ccc(F)cc2)ccc1F,-10.5%
3,O=[N+]([O-])c1cc([N+](=O)[O-])c2cccnc2c1O,2.43%
4,CC(C)C[C@@H](COCc1ccc(Cl)cc1)N1CCN(C(=O)c2ccc(Cl)cc2Cl)CCC1=O,15.1%
5,O=C(NCCN1CCOCC1)c1ccccc1N1C(=O)[C@@H]2Cc3c([nH]c4ccccc34)C(c3cccc(Cl)c3)N2C1=O (stereo partly specified),68.8% (active)
6,COc1ccc(NC(=O)C2=CC(c3ccc(OC)c(OC)c3)=NS(=O)(=O)N2C)cc1,52.3% (active)
7,CC/C(=N/Nc1ccccc1)c1cnnc(SC)n1,74.9% (active)
8,COc1cccc(C=CC(=O)C=CC=Cc2ccccc2)c1,-24.3%
9,COc1ccc(CN(C)C(=O)Cc2c[nH]c3ccccc23)c(OC)c1OC,4.63%
10,COC(=O)C(C(=O)OC)c1ccccc1NS(=O)(=O)c1cccc2ccccc12,-21.2%
11,NC(=O)c1ccsc1NC(=O)COC(=O)COc1ccc(C=O)cc1,24.6%
12,CCOC(=O)C1CCCN(C(=O)c2cccc(S(=O)(=O)N3CCOCC3)c2)C1 (stereo unspecified),-16.4%
13,CCCCn1nc(C(=O)Nc2cccc(C(=O)NC3CC3)c2)c2ccccc2c1=O,48.7% (active)
14,O=C1CCC/C=C/C[C@@H](CC(=O)N(CCO)Cc2ccccc2)C(=O)NC[C@H](c2ccccc2)O1,-5.27%
15,CCN(CC)Cc1c(C(=O)N/N=C/c2cccc(OCc3ccc(F)cc3)c2)nnn1-c1nonc1N,-24.4%
16,Cc1ccc(C)c(S(=O)(=O)N2CCN(CC(=O)Nc3ccc([N+](=O)[O-])cc3)CC2)c1,28.5%
17,CCC(C(=O)NC(C)(C)C)n1c(-c2ccccc2)nc2ccccc21 (stereo unspecified),-9.33%
18,Cc1ccc(C2=CSC3=NS(=O)(=O)CCN23)cc1C,10.5%
19,CC(NC(=O)Nc1ccccc1)c1ccccc1 (stereo unspecified),8.89%
20,Cc1ccc(C(=O)N/C(=C\c2cn(S(=O)(=O)N(C)C)c3ccccc23)C(=O)N2CCCC2)cc1,39.7%
21,O=C(C1CCCN(S(=O)(=O)c2ccccc2)C1)N1CCN(c2ccc(F)cc2)CC1 (stereo unspecified),-6.96%
22,CN(c1ccccc1)S(=O)(=O)c1cc(C(=O)N2CCN(c3ncccn3)CC2)ccc1Cl,42.5%

row,Compound,inhibition
1,COc1ccc(CN(C)C(=O)c2cc(-c3ccc(C)cc3C)nc3ccccc23)c(OC)c1OC,72.6% (active)
2,NCCCNC(=S)NCCCN(Cc1ccc(Cl)cc1)c1ccc(Br)cn1,0.12%
3,CN1CCN(C(=O)c2ccc(NS(=O)(=O)c3ccccc3)cc2)CC1,-8.92%
4,COc1ccc(CN(CC(=O)NC2CCCC2)C(=O)CCC(=O)Nc2cc(C)on2)cc1,-2.7%
5,O=C1c2ccccc2C(Nc2ccc3c(c2)OCCO3)N1Cc1ccco1 (stereo unspecified),60.2% (active)
6,O=C(Nc1cccc(F)c1)c1coc(=O)c(Br)c1,-5.62%
7,O=C(C1=C[C@H](c2ccc(C(F)(F)F)cc2)C[C@H](OCc2ccc(CO)cc2)O1)N1CCN(Cc2ccccc2)CC1,7.66%
8,Cc1cc(Cl)ccc1OCCCC(=O)NCc1ccncc1,3.15%
9,O=C(COC(=O)c1ccc(O)cc1O)NC(=O)c1ccccc1,-0.49%
10,O=C1C(=O)N(CCCN2CCOCC2)C(c2ccc([N+](=O)[O-])cc2)/C1=C(\O)c1ccc2c(c1)OCCO2 (stereo unspecified),6.85%
11,O=C(Cc1ccc(Cl)cc1)NC(=S)Nc1ccccc1O,104% (active)
12,c1ccc(CSc2ncnc3c2sc2nc(N4CCOCC4)c4c(c23)CCCC4)cc1,-16.6%
13,Cc1cccc(N(C)C(=O)CN2C(=O)COc3ccc(S(=O)(=O)N4CCCCCC4)cc32)c1,28.5%
14,C/C(=N/O)c1ccc(N2C(=O)C3C4C=CC(C3C2=O)C2C3C(=O)N(c5ccc(/C(C)=N/O)cc5)C(=O)C3C42)cc1 (stereo unspecified),-2.86%
15,O=C(CCc1ccccc1)NNC(=O)COc1ccc(Cl)cc1,-2.05%
16,O=C(NCc1cccc(Cl)c1)C1CCN(c2nnc(N3CCCC3=O)s2)CC1,1.44%
17,O=C(CSc1nc2cccc(F)c2c(=O)n1-c1ccccc1)Nc1ccc2c(c1)CCC2,-17.1%
18,CC(=O)c1ccccc1OCc1ccc(C(=O)c2ccccc2)cc1,71.8% (active)
19,CCCc1cc(C(=O)Nc2ccc(C(=O)OC)cc2)cs1,50.5% (active)
20,CSCCC(NC(=O)COc1ccccc1)C(=O)OCc1ccc(Cl)cc1 (stereo unspecified),22.9%
21,O=S1(=O)CC(N2CCN(Cc3ccccc3F)CC2)CN1Cc1cn(Cc2ccccc2)nn1 (stereo unspecified),-11.1%
22,CC(C)(C)Nc1c(N)c(=O)oc2ccccc12,15%

row,Compound,inhibition
1,Cc1ccc(C)c(S(=O)(=O)n2cnc3ccccc32)c1,-29.5%
2,COc1ccc(NC(=O)CN(C)C(=O)c2ccc(COc3ccccc3)o2)cc1,-57.5%
3,Cc1ccc(C2NC(C(=O)O)CS2)cc1 (stereo unspecified),-13.1%
4,C/C(=N/Nc1ccc(Cl)cc1)c1cnnc(-c2ccccc2)n1,8.2%
5,COc1cccc(CNC(=O)[C@H]2CCCN2C(=O)[C@H]2CCCN2C(=O)c2cc(F)cc(F)c2)c1,4.19%
6,O=C(Nc1cccc(S(=O)(=O)N2CCCCC2)c1)c1cncc(Br)c1,28.2%
7,CCOC(=O)N1CCN(C(=O)C[C@H]2C[C@@]3(C(=O)OC)C(=C[C@H](C4CCCC4)O[C@@H]3C)N(Cc3ccccc3)C2=O)CC1,-6.31%
8,COc1ccc(/C=C/C(=O)c2c(O)cc(OC)cc2OC)cc1,1.09%
9,C/C(=N\N1CCN(Cc2ccc(C)cc2)CC1)c1ccco1,-4.82%
10,OC(c1ccccc1)(c1ccccc1)C1CCN(CCCOc2ccc(-c3ccsc3)cc2)CC1,51.2% (active)
11,CC(C)C1Cc2[nH][nH]c(=O)c2C(c2ccc(Cl)cc2)O1 (stereo unspecified),-21.6%
12,CC1(C)OC(=O)C2=C(CC(CCc3ccccc3)OC2c2ccc(Cl)cc2)O1 (stereo unspecified),18.9%
13,CCOc1ccc2[nH]c(=O)c(CN(CCCO)S(=O)(=O)c3ccc(F)cc3)cc2c1,28.9%
14,C=CCn1c(SCC(=O)CC(=O)OCC)nc2cc(C(=O)N3CCC(C(N)=O)CC3)ccc2c1=O,-12.6%
15,COc1ccc(N2CCN(C(=O)COC(=O)c3cccc(S(=O)(=O)Nc4ccccc4OC)c3)CC2)cc1,21.7%
16,O=C(NCCN1CCOCC1)c1cc(Sc2cccc(Cl)c2)nc2ccccc12,-6.08%
17,CC1(C(=O)NCc2ccccc2)CSCC(=O)N1CCCN1CCOCC1 (stereo unspecified),-18.5%
18,CCCn1nc(NS(=O)(=O)c2ccc(F)cc2)c2cc3ccccc3nc21,9.03%
19,COc1ccc(-c2cc(C(=O)Nc3ccccc3O)c3ccccc3n2)cc1,86.9% (active)
20,CCCNC(=O)c1cc2c(c(-c3cccc(-c4ccc(C#N)cc4)c3)n1)[C@@H](CCO)N(C(=O)CC)C2,-3.02%
21,COc1ccc(C(=O)Nc2cccc(/C=C(/CCC(=O)O)c3nc4ccccc4s3)c2)cc1,57.2% (active)
22,CCOC(=O)c1cc2cc(OC)ccc2n1C1CCN(C)CC1,-4.73%

row,Compound,inhibition
1,O=C(O)c1ccccc1-c1ccccc1C(=O)Nc1nccs1,-18.3%
2,c1ccc(Cn2nnc3c(NCC4CC4)ncnc32)cc1,-5.34%
3,Cc1ccc(-c2noc(CNC(=O)c3ccoc3C)n2)cc1,-42.9%
4,CCCNC(=O)C1(C)CCCN(Cc2c(C)nn(-c3ccccc3)c2C)C1 (stereo unspecified),5.37%
5,CN1CCN(C(=O)c2ccc(NC(=O)c3ccc(Br)o3)cc2)CC1,-4.9%
6,O=C(N/N=C/c1ccc(OC(=O)c2ccccc2Cl)cc1)c1ccc(O)cc1,68.9% (active)
7,N#Cc1ccc(-c2nc3cc(C#N)c(C#N)cc3nc2-c2ccccc2)cc1C#N,-9.51%
8,Cc1ccccc1S(=O)(=O)N1[C@@H](c2cccc(Cl)c2)C(C(=O)O)=CC[C@H]1c1ccc(Cl)cc1,50.1% (active)
9,O=C(NNC(=S)NCc1ccccc1)c1ccc(OC(F)F)cc1,-12.5%
10,O=C(Cn1cnc2ccccc2c1=O)NCC1COc2ccccc2O1 (stereo unspecified),-0.58%
11,O=C(CN1CCN(c2ccc(O)cc2)CC1)NC1CCCc2ccccc21 (stereo unspecified),-0.58%
12,CCN1CCN(CCNC(=O)c2ccc(/C=C3/Sc4ccccc4N(Cc4cccc(C)c4)C3=O)cc2)CC1,61.5% (active)
13,O=C(Nn1c(-c2ccc(Cl)cc2)nc2ccccc2c1=O)c1cccnc1Cl,15.6%
14,Cc1nc2c(OCc3ccc(Cl)cc3Cl)cccn2c1N(C)CC1CC1,16.7%
15,Cc1c(C(=O)NCCCc2ccccc2)cccc1[N+](=O)[O-],1.14%
16,Cc1cc(SCC(=O)c2ccccc2)nc(SCC(=O)c2ccccc2)n1,51.6% (active)
17,O=C(NN=Cc1ccc2c(c1)CCC2)c1ccccc1O,10.7%
18,CCOC(=O)C1=C(C(=O)OCC)C2N(Cc3ccc(C#N)cc3)c3ccccc3[C@@]23C[C@@H](C(=O)OC)N(S(=O)(=O)c2ccc(F)cc2)C3=N1 (stereo partly specified),-16.3%
19,CC(C)(O)C1=C[N+](=O)CC=C1,2.41%
20,CCC(c1nnnn1Cc1ccco1)N(Cc1cc2cc(OC)ccc2[nH]c1=O)C1CCCCC1 (stereo unspecified),-35.8%
